SMILES strings stand for the structures.

Target in the first assay: not listed separately
The assay can be described thus: Inhibition of almond beta-glucosidase. The arrangement: species or system Prunus dulcis.
Broadly, the Ki is a dissociation constant, usually derived from enzyme kinetics or from competition with a known ligand. Consider `OC[C@H]1N/C(=N/CCc2ccccc2)[C@H](O)[C@@H](O)[C@H]1O`, for which the inhibition constant Ki was at most 1.2 nM.

The next assay deals with T1, Beta-galactosidase (Aspergillus oryzae, UniProt Q2U7N3).
T1 sequence (Q2U7N3 whole entry): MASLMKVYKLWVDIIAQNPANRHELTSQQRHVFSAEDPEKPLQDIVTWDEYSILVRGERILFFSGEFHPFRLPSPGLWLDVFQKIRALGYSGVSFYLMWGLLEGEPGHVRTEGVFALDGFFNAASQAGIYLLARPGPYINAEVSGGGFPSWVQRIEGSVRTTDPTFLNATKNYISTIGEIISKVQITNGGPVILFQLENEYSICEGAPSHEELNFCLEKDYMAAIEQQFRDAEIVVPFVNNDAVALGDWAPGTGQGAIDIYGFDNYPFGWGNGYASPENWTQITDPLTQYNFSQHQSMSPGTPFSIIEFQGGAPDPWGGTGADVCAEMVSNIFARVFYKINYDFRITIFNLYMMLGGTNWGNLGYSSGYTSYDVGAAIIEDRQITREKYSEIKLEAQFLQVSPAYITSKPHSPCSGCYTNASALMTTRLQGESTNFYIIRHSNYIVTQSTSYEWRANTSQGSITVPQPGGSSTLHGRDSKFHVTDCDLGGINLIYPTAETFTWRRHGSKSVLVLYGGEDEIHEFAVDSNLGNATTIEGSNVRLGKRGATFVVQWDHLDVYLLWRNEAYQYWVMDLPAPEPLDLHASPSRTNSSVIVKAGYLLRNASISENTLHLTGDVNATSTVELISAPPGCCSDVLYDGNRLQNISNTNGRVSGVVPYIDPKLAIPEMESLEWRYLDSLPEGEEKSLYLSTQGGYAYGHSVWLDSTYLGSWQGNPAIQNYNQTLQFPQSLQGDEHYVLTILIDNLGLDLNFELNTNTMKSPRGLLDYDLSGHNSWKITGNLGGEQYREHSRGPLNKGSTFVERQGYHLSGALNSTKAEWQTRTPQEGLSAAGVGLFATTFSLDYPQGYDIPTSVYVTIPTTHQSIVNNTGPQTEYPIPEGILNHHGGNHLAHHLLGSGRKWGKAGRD
The assay can be described thus: Inhibition of Aspergillus oryzae beta-galactosidase using 2-chloro-4-nitrophenyl beta-Dgalactopyranoside as substrate by spectrophotometry. A digest of the protocol: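 Dextrin-stabilised lyophilised A. oryzae enzyme in 50 mM acetate, pH 5.00, 30 °C, 100 μL. Substrate plus inhibitor preincubated 30 min before enzyme addition. 2-chloro-4-nitrophenolate read at 405 nm. […] For IC50, substrate was fixed, inhibitor 5 × 10⁻⁴–50 μM, read at 60 min against blanks, in duplicate.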
`COc1ccc(C/N=C2\N[C@H](CO)[C@H](O)[C@H](O)[C@H]2O)cc1` yielded an inhibition constant Ki of 17.1 nM. On the same count and under the same terms, as for `OC[C@H]1N/C(=N\Cc2ccc(C(F)(F)F)cc2)[C@H](O)[C@@H](O)[C@H]1O`, the figure is 15.7 nM; as for `OC[C@H]1N/C(=N\Cc2ccc(F)cc2)[C@H](O)[C@@H](O)[C@H]1O`, 10.1 nM; as for `CC(C)(C)c1ccc(C/N=C2\N[C@H](CO)[C@H](O)[C@H](O)[C@H]2O)cc1`, 20.6 nM.

For `OC[C@H]1N/C(=N\Cc2ccccc2F)[C@H](O)[C@@H](O)[C@H]1O`, the Ki was 16.1 nM. Turning to `OC[C@H]1N/C(=N\Cc2cccc(F)c2)[C@H](O)[C@@H](O)[C@H]1O`, the Ki worked out at 20.3 nM. Same read-out and setting: as for `OC[C@H]1N/C(=N\Cc2ccccc2)[C@H](O)[C@@H](O)[C@H]1O`, the figure is 21.1 nM; as for `Cc1ccccc1C/N=C1\N[C@H](CO)[C@H](O)[C@H](O)[C@H]1O`, 23.6 nM. Same read-out and setting: as for `Cc1cccc(C/N=C2\N[C@H](CO)[C@H](O)[C@H](O)[C@H]2O)c1`, the figure is 29.4 nM. What is called IC50 is the concentration at which inhibition is half-maximal. A lower IC50 goes with greater potency in that assay. `Cc1ccc(C/N=C2\N[C@H](CO)[C@H](O)[C@H](O)[C@H]2O)cc1` came in with a half-maximal inhibitory concentration (IC50) of 36 nM and a Ki of 8 nM. `CCC/N=C1\N[C@H](CO)[C@H](O)[C@H](O)[C@H]1O` returned a Ki of 149 nM. Consider `CCCCCCC/N=C1\N[C@H](CO)[C@H](O)[C@H](O)[C@H]1O`, for which 107 nM corresponded to half-maximal inhibition (IC50) and affinity was put at a Ki of 10.8 nM. Molecule `CCCCCCCCCCCC/N=C1\N[C@H](CO)[C@H](O)[C@H](O)[C@H]1O` came in with a Ki of 48.4 nM. Take `CCCCC(CC)/N=C1\N[C@H](CO)[C@H](O)[C@H](O)[C@H]1O` (stereo partly drawn): the IC50 is 22 nM and the Ki turned out to be 7.8 nM. As to `OC[C@H]1N/C(=N\CCCc2ccccc2)[C@H](O)[C@@H](O)[C@H]1O`, the half-maximal inhibitory concentration (IC50) was determined as 36 nM and the affinity corresponds to a Ki of 8.6 nM. As to `OC[C@H]1N/C(=N\C2CC2)[C@H](O)[C@@H](O)[C@H]1O`, the inhibitory constant (Ki) was determined as 31.9 nM. Molecule `OC[C@H]1N/C(=N\C2CCCCC2)[C@H](O)[C@@H](O)[C@H]1O` had a 50% inhibitory concentration (IC50) of 4800 nM and a Ki of 602 nM. For `OC[C@H]1N/C(=N\CC2CC2)[C@H](O)[C@@H](O)[C@H]1O` the same measures were 0.86 nM and 9.5 nM. In the case of `OC[C@H]1N/C(=N\CC2CCCCC2)[C@H](O)[C@@H](O)[C@H]1O`, the IC50 worked out at 22 nM and the Ki turned out to be 11.3 nM.

With `OC[C@H]1N/C(=N\CC2CCCCCC2)[C@H](O)[C@@H](O)[C@H]1O`, the IC50 was found to be 36 nM and the affinity, expressed as Ki, was 6.3 nM.

The molecule `N=C1N[C@H](CO)[C@H](O)[C@H](O)[C@H]1O` returned a Ki of 150 nM. Still for that read-out and setting: the value for `O=C1N[C@H](CO)[C@H](O)[C@H](O)[C@H]1O` was 615 nM.

Target in a further assay: not listed separately
Nature of the assay: Inhibition of Caldicellulosiruptor saccharolyticus beta-glucosidase.
In the case of `OC[C@H]1N/C(=N/CCc2ccccc2)[C@H](O)[C@@H](O)[C@H]1O`, the Ki was at most 1.2 nM.

Target in the next assay: not listed separately
Nature of the assay: Inhibition of Aspergillus niger beta-glucosidase.
Take `OC[C@H]1N/C(=N/CCc2ccccc2)[C@H](O)[C@@H](O)[C@H]1O`: the Ki is at most 1.2 nM.
